Reference: ChEMBL document CHEMBL3102820, “Developing bivalent ligands to target CUG triplet repeats, the causative agent of myotonic dystrophy type 1” (J Med Chem, 2013)
The source made the active and inactive calls. The rule behind the calls is not given here.

Columns and labels:
HeLa [1] = experiment: Binding affinity to (CUG)960 RNA (unknown origin) expressed in human HeLa cells assessed as foci dispersion at 20 to 50 uM after 36 hrs by confocal microscopic analysis; assay type: cell-based
Summary of the method: (§1)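 HeLa cells, about 120,000 per well on coverslips, were transfected after 1 day with 500 ng DMPK-CTG960 plasmid (CTG0 plasmid for control cells). Ligand was given at 20, 35 or 50 μM for 36 h. Cells were then fixed and foci stained by FISH with Cy3-(CAG)10, with TO-PRO-3 nuclear stain. Confocal excitation was 405 nm (acridine ligand uptake), 555 nm (Cy3) and 639 nm (TO-PRO-3). Over 100 cells were scored for foci; two-tailed Student t test.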

[2] = Drug uptake in nucleus of human HeLa cells expressing (CUG)960 RNA at 35 uM after 36 hrs by confocal microscopic analysis; assay type: ADME, cell-based; summary of the method: as §1
HeLa [3] = experiment: Drug uptake in human HeLa cells expressing (CUG)960 RNA at 35 uM after 36 hrs by confocal microscopic analysis; assay type: ADME, cell-based; summary of the method: as §1
[4] = Inhibition of biotin-labeled (CUG)12 RNA (unknown origin)-MBNL1 interaction by SPR analysis
Summary of the method: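 SPR in 1X PBS with Tween-20 and excess competitor tRNA. Biotinylated (CUG)12 was immobilized on a streptavidin chip and pre-incubated with ligand at varied concentrations to steady-state RU over 150 s. Then 0.65 μM MBNL1 was injected with ligand at the same concentration. Maximum RU at 150 s was converted to % (CUG)12 bound, normalized to the no-ligand value, and fitted for apparent IC50.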

[5] = Binding affinity to 5'-TAMRA-labeled (CUG)6 RNA (unknown origin) by fluorescence titration assay
Summary of the method: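 Steady-state fluorescence titration. Ligand was titrated into 5'-TAMRA-(CUG)6 in 1X PBS, and the drop in TAMRA emission was followed. Normalized intensity was plotted against ligand concentration to give a binding isotherm, which was fitted for KD.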

Nucleic Acid [6] = experiment: Binding affinity to (CUG)12 RNA (unknown origin) assessed as change in melting temperature at 1 equiv treated in aqueous solution by thermal denaturation assay; assay type: nucleic-acid assay; details: unidentified
Nucleic Acid [7] = experiment: Binding affinity to (CUG)12 RNA (unknown origin) assessed as change in melting temperature at 1 equiv treated in 5% DMSO by thermal denaturation assay; assay type: nucleic-acid assay
HeLa [8] = experiment: Binding affinity to (CUG)960 RNA (unknown origin) expressed in human HeLa cells coexpressing GFP-tagged MBNL1 assessed as MBNL1 foci dispersion throughout nucleus at Z-plane of cells at 50 uM after 10 hrs by live cell microscopic analysis; assay type: cell-based; details: unidentified
Summary of the method: (§2)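 HeLa cells co-transfected with DMPK-CTG960 and GFP-MBNL1 plasmids were grown on a gridded dish so each cell could be relocated by DIC. Ligand was added to 50 μM final. Time-lapse confocal images of GFP-MBNL1 foci and acridine fluorescence were taken before addition and at 3, 6 and 10 h. At 10 h, Z-stacks of 1 μm slices through the whole cell were taken. Untreated cells were imaged the same way.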

HeLa [9] = experiment: Binding affinity to (CUG)960 RNA (unknown origin) expressed in human HeLa cells coexpressing GFP-tagged MBNL1 assessed as MBNL1 foci dispersion throughout nucleus at 50 uM after 3 to 10 hrs by live cell microscopic analysis; assay type: cell-based; summary of the method: as §2
[10] = Drug uptake in human HeLa cell nuclear membrane expressing (CUG)960 RNA coexpressing GFP-tagged MBNL1 at 50 uM after 3 to 10 hrs by live cell microscopic analysis; assay type: ADME, cell membranes; summary of the method: as §2
[11] = Drug uptake in human HeLa cell membrane expressing (CUG)960 RNA coexpressing GFP-tagged MBNL1 at 50 uM after 3 to 10 hrs by live cell microscopic analysis; assay type: ADME, cell-based; summary of the method: as §2
[12] = Cytotoxicity against human HeLa cells assessed as cytotoxicity up to 75 uM after 24 hrs by sulforhodamine B assay
Nucleic Acid [13] = experiment: Binding affinity to (CUG)12 RNA (unknown origin) assessed as change in melting temperature by thermal denaturation assay; assay type: nucleic-acid assay
[14] = Inhibition of (CUG)12 RNA (unknown origin)-MBNL1 interaction after 10 to 15 mins

Row | Compound | Drug uptake [2] | Drug uptake (HeLa [3]) | IC50 [4] | Kd [5] | Activity (HeLa [1]) | other results
1 | Nc1nc(N)nc(NCCCCNc2c3ccccc3nc3c(C(=O)NCCOCCOCCOCCOCCOCCNC(=O)c4cccc5c(NCCCCNc6nc(N)nc(N)n6)c6ccccc6nc45)cccc23)n1 |  |  | 37 µM |  |  | ΔTm (Nucleic Acid [7]): 1.8 °C
2 | Nc1nc(N)nc(NCCCCNc2c3ccccc3nc3ccc(C(=O)NCCOCCOCCNC(=O)c4ccc5nc6ccccc6c(NCCCCNc6nc(N)nc(N)n6)c5c4)cc23)n1 |  |  | 18 µM | 23 µM |  | ΔTm (Nucleic Acid [7]): 2.7 °C
3 | Nc1nc(N)nc(NCCCCNc2c3ccccc3nc3c(C(=O)NCCNCCNCCNCCNC(=O)c4cccc5c(NCCCCNc6nc(N)nc(N)n6)c6ccccc6nc45)cccc23)n1 |  |  | 6 µM | 3.8 µM |  | ΔTm (Nucleic Acid [6]): 9.6 °C
4 | Nc1nc(N)nc(NCCCCNc2c3ccccc3nc3ccc(C(=O)NCCCOCCOCCOCCCNC(=O)c4ccc5nc6ccccc6c(NCCCCNc6nc(N)nc(N)n6)c5c4)cc23)n1 |  |  | 28 µM | 75 µM |  | 
5 | Nc1nc(N)nc(NCCCCNc2c3ccccc3nc3c(C(=O)NCCCNCCCNCCCNC(=O)c4cccc5c(NCCCCNc6nc(N)nc(N)n6)c6ccccc6nc45)cccc23)n1 | Active | Active | 1.1 µM | 0.32 µM | Active | Activity (HeLa [8]): Active; Activity (HeLa [9]): Active; Drug uptake [10]: Active; Drug uptake [11]: Active; ΔTm (Nucleic Acid [6]): 9.3 °C; cytotoxicity at 24 h [12]: < 20%
6 | CNC(=O)c1ccc2nc3ccccc3c(NCCCCNc3nc(N)nc(N)n3)c2c1 | Not Active | Not Active | 293 µM | 66 µM | inactive | ΔTm (Nucleic Acid [7]): 1.8 °C; cytotoxicity at 24 h [12]: < 20%
7 | COc1ccc2nc3cc(Cl)ccc3c(NCCCCNc3nc(N)nc(N)n3)c2c1 |  |  |  |  |  | IC50 [14]: 46 µM
8 | Nc1nc(N)nc(NCCCCNc2c3ccccc3nc3ccc(C(=O)NCCCNCCCCCCCCNCCCNC(=O)c4ccc5nc6ccccc6c(NCCCCNc6nc(N)nc(N)n6)c5c4)cc23)n1 | Active | Active |  |  | inactive | 

Continued, in another order:

Row | Drug uptake [2] | Drug uptake (HeLa [3]) | IC50 [4] | Kd [5] | Compound | Activity (HeLa [1]) | other results
9 | Not Active | Not Active | 5 µM | 4.8 µM | Nc1nc(N)nc(NCCCCNc2c3ccccc3nc3c(C(=O)NCCNCCNCCNC(=O)c4cccc5c(NCCCCNc6nc(N)nc(N)n6)c6ccccc6nc45)cccc23)n1 | inactive | ΔTm (Nucleic Acid [6]): 8.4 °C
10 |  |  | 15 µM |  | CC(=O)NCCCNCCCNCCCNC(=O)c1cccc2c(NCCCCNc3nc(N)nc(N)n3)c3ccccc3nc12 |  | ΔTm (Nucleic Acid [13]): 2.5 °C
11 |  |  | 43 µM |  | Nc1nc(N)nc(NCCCCNc2c3ccccc3nc3ccc(C(=O)NCCOCCOCCOCCOCCOCCNC(=O)c4ccc5nc6ccccc6c(NCCCCNc6nc(N)nc(N)n6)c5c4)cc23)n1 |  | 
